Assay results from different studies.
Each line is one published result; the experiments were not run side by side.

Structure (SMILES) | test system | conditions | Papp [×10⁻⁶ cm/s]
COCCOCCOCCOc1c(OC)cc2cc(C(=O)N3C[C@@H](CCl)c4c3cc(O)c3[nH]c(C(=O)OC)cc43)[nH]c2c1OC | PAMPA | 1 µM, 5 h, pH 7.4 | 4.2
Cc1nonc1Cn1nnc2c(N3CC[C@H](O)C3)nc(C(C)(C)C)nc21 | PAMPA |  | 2.2
O=C1NC(=O)C(c2ccccc2)(c2ccccc2)N1 | PAMPA | 200 µM, 5 h, pH 7.4 | 6.1
O=c1cc(-c2ccccc2)oc2c(O)c(O)ccc12 | PAMPA-BBB | 1 µM, 18 h | 6.32
CC[C@@H](C)[C@@H]1NC(=O)[C@@H](CC(C)C)NC(=O)CN(C)C(=O)[C@H]([C@H](C)CC)NC(=O)[C@@H](CC(C)C)NC(=O)CN(C)C1=O | PAMPA |  | 38
N#Cc1ccc(COc2cccc(C(=O)Nc3ccc4c(c3)B(O)OC4)c2)cc1 | PAMPA | 200 µM, 5 h, pH 7.4 | 0.076
CNC(=O)[C@@H](NC(=O)c1cc(OCC2(C)COC2)c(C2CC2)cn1)C(C)(C)C | PAMPA |  | 5.17
O=C(Nc1ccc2c(c1)B(O)OC2)c1ccccc1OCc1ccccc1 | PAMPA | 200 µM, 5 h, pH 7.4 | 1.2
CN1CCN([C@@H](c2ccccc2)c2ccc(Cl)cc2)CC1 | PAMPA |  | 1830
O=C(Nc1ccc2c(c1)B(O)OC2)c1cccc(OCc2c(Cl)cccc2Cl)c1 | PAMPA | 200 µM, 5 h, pH 7.4 | 0.91
O=C1[O][Pt]2([NH][C@@H]3CCCC[C@H]3[NH]2)[O]C1=O (relative stereo) | PAMPA | pH 6.8 | 0.448
COc1ccc(C[C@@H]2NC(=O)[C@@H](CC(C)C)NC(=O)[C@H](CCSC)NC(=O)[C@H](CC(C)C)NC(=O)[C@@H](CC(C)C)NC(=O)[C@H]3CCCN3C2=O)cc1 | PAMPA | 10 µM, 7 h | 13
CC[C@@H](C)[C@@H]1NC(=O)[C@@H](Cc2ccc(OC)cc2)NC(=O)CN(C)C(=O)[C@H]([C@H](C)CC)NC(=O)[C@@H](Cc2ccc(OC)cc2)NC(=O)CN(C)C1=O | PAMPA |  | 29
O=C(Nc1cccc(B(O)O)c1)c1cccc(OCc2ccccc2)c1 | PAMPA | 200 µM, 5 h, pH 7.4 | 0.1
COc1ccc(C[C@@H]2NC(=O)[C@@H](CC(C)C)NC(=O)[C@H](C)NC(=O)[C@H](CC(C)C)NC(=O)[C@@H](CC(C)C)NC(=O)[C@H]3CCCN3C2=O)cc1 | PAMPA | 10 µM, 7 h | 19
